Only some compounds are listed: those with a hit (about 3.6% of all), similar ones and a draw of the others.
HSF1 inhib: HSF1 inhibition. activity change, negative = inhibition, % at 7.5 µM (by protocol). NIH3T3-HGL HSE-luciferase, MG132-induced, luminescence 8 h; active compounds read low. 0.77% of 300,000 active. AID 2098;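 active = more than half of replicate wells show activity change below -50%, luminescence cut by over half; inconclusive = some wells, but at most half, below -50%; inactive = no replicate well below -50%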;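 note: luciferase reports HSF-1 transcriptional activity via heat shock element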
STAT3 act: activators of IL-6 induced STAT3 signaling; U3A cells, IL-6 STAT3-luciferase reporter, luminescence; 100% = signal with IL-6 EC80 alone; activation (% of control), % at 5.6 µM; 0.91% of 190,000 active;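 active = activation above the screen-wide mean of compound activation plus 3 SD, cut at about 130% in these data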
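Assay system – human STAT1-deficient U3A cells with stable STAT3-luciferase reporter · Also added – IL-6 (33 ng/mL) · Schedule – compound 1 h, then IL-6 6 h at 37 °C · Technique – reporter luminescence signal · Evaluation – % activation versus median of IL-6-stimulated wells · Benchmarks – IL-6-only wells as 100% reference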
AHR activator: activators of human aryl hydrocarbon receptor; activation, % at 5 µM; AHR-responsive luciferase reporter cells, luminescence; P35869; 2.5% of 320,000 active; in the data active = activation above about 47%
Hsp70 act: Hsp70 transcriptional activation, primary screen; activation, % at 10 µM; 0.04% of 200,000 active; AID 1203; HeLa Hsp70 promoter luciferase reporter, luminescence; scaled: vehicle 0, proteasome-inhibitor control 100%;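 active = activation above the mean across all tested compounds plus 3 SD, cutoff set per campaign, cut at about 5.5% in these data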
PERK inhibitor: blocks human PERK kinase. 0.17% of 220,000 active. inhibition, % at 5.6 µM. Q9NZJ5. CHO PERK-DD fusion, SEAP luminescence translation reporter. AID 1416;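 active = inhibition above the mean inhibition of all tested compounds plus 3 SD, set separately per screening campaign, cut at about 2.9% in these data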;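 note: PERK kinase domain activated by AP20187 dimerizer at 100 nM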
PolyA inh: blocks polyadenylation in yeast reporter cells | S. cerevisiae SKY197-pL101 polyadenylation reporter, beta-gal luminescence; efflux-impaired pdr1/pdr3 knockout yeast; score 100 = 6 SD above DMSO | 0.02% of 300,000 active | activity score, % at 12 µM;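 active = lowest replicate activity score at least 50, where 100 means six control SD above control mean; inconclusive = lowest score under 50 but half or more replicates reach 50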;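 note: yeast exposed to compound for 9 h at 30 °C; higher score means more reporter readthrough which indicates perturbed polyadenylation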
Hits are given with their value; 0 = inactive; ? = inconclusive; - = no result given.

SMILES | HSF1 inhib | STAT3 act | AHR activator | Hsp70 act | PERK inhibitor | PolyA inh
O=C(Nc1cc(C(F)(F)F)ccc1-n1cncn1)c1cn2ccccc2n1 | - | - | 78 | - | - | -
CC(CCc1ccccc1)NC(=O)c1ccc2nc(N3CCOCC3)sc2c1 (configuration not stated) | 0 | 0 | 0 | 0 | 0 | ?
CC(=O)c1cc(CN2CCN(C3CCN(C(C)C)CC3)C(CCO)C2)cs1 (configuration not stated) | 0 | 0 | 0 | 0 | 0 | 0
COc1cc2c(cc1NC(=O)Nc1ccccc1)oc1ccccc12 | 0 | 0 | 48 | 0 | 0 | 0
COc1ccc(-c2sc3cc(OC)c(OC)cc3c2C#CCO)cc1 | - | - | 0 | - | - | -
CC1CN(C(=S)NC2CCCC2)CC(C)O1 (configuration not stated) | 0 | - | 0 | - | - | 0
COc1ccc(S(=O)(=O)N(C)C[C@H]2Oc3ccc(NS(=O)(=O)c4ccc(F)cc4)cc3C(=O)N([C@H](C)CO)C[C@@H]2C)cc1 | - | - | 0 | - | - | -
O=C(C[n+]1ccccc1)N/N=C/c1ccc(C(=O)O)cc1 | - | - | 0 | - | - | -
CC1CCCN(C(=S)NC2CCCC2)C1 (configuration not stated) | 0 | 0 | 0 | 0 | 0 | 0
N/C(=N\OC(=O)c1ccccc1)c1cccnc1 | 0 | 0 | 0 | 0 | 0 | 0
O=C(CC1NCCN(Cc2ccccc2)C1=O)Nc1ccc(Cl)cc1 (configuration not stated) | 0 | - | 0 | - | 0 | 0
O=C(NCCc1ccccc1)c1ccccc1C(=O)NCCc1ccccc1 | 0 | - | 70 | - | - | 0
COc1ccc(S(=O)(=O)NCc2ccco2)cc1NC(=O)c1ccccc1 | 0 | - | 0 | - | - | 0
Cc1cccc(NC(=O)c2ccc(COc3cccc4ccccc34)o2)n1 | 0 | 0 | 71 | 0 | 0 | 0
CC(C)(CN1CCN(C(c2ccccc2)c2ccccc2)CC1)NS(=O)(=O)c1ccccc1 | 0 | - | 0 | - | 0 | 0
CC1(C)Cc2c(C#N)c(SCCC#N)nc(N3CCOCC3)c2CO1 | -61 | - | - | - | - | 0
CS/C(=N\S(=O)(=O)c1cccs1)Nc1cccc(Cl)c1C | 0 | 0 | 0 | 0 | 0 | 85.9
S=c1[nH]c(-c2ccccc2)cn1/N=C/c1ccccc1Br | 0 | 0 | 62.4 | 0 | 0 | 0
Cc1ccc(-n2c(O)c(/C=N/NC(=O)C3COc4ccccc4O3)c3ccccc3c2=O)cc1 (configuration not stated) | 0 | 0 | 0 | 0 | 0 | 0
Brc1ccc2[nH]c3c(N4CCc5ccccc5C4)ncnc3c2c1 | 0 | 0 | 51 | 0 | 0 | 0
Cc1nc(C(F)(F)F)ccc1C(=O)NCC(O)c1ccccc1 (configuration not stated) | 0 | - | 71 | - | - | 0
COc1cc(OC)c(OC)cc1/C=N/NC(=S)NCCN1CCOCC1 | 0 | 0 | 0 | 0 | 0 | 0
Cc1nc2ccccc2nc1SCC(=O)c1ccccc1 | 0 | 0 | 48 | 0 | 0 | 0
CCCc1nnc(SCC(=O)Nc2cccc(C(F)(F)F)c2)o1 | 0 | - | 0 | - | - | 0
O=C(Nc1nnc(C2CCCO2)s1)c1cccs1 (configuration not stated) | 0 | 0 | 48 | 0 | 0 | 0
SMILES | HSF1 inhib | STAT3 act | AHR activator | Hsp70 act | PERK inhibitor | PolyA inh
COc1ccc(Br)cc1/C=C/C(=O)Nc1ccc(C)cc1 | 0 | 0 | 0 | 0 | 0 | 0
O=C(Cn1cnc([N+](=O)[O-])n1)N/N=C/c1ccccc1O | 0 | 0 | 0 | 0 | 3.4 | 0
CCCCNC(=O)c1cc2c(C)cc(C)cc2[nH]1 | 0 | - | 55.3 | - | 0 | 0
CC(C)N1CCC2(CC1)N=C(c1ccc3c(c1)OCO3)CC(c1cc(Cl)ccc1O)N2 (configuration not stated) | 0 | 0 | 76.2 | 0 | 0 | 0
CCOc1ccccc1C(=O)Nc1cccc2cccnc12 | 0 | - | 74 | - | - | 0
Cn1c(SCC(=O)NCc2ccccc2)nc2ccccc21 | -73 | 0 | 0 | 0 | 0 | 0
CCOc1ccc(CNc2ccc(S(N)(=O)=O)cc2)cc1 | 0 | 0 | 0 | 0 | 3.3 | 0
COc1ccc(C(=O)NCCS(=O)(=O)N2CCOCC2)cc1 | 0 | - | 0 | - | - | 0
CCCCCN(C(=O)CCC(=O)OCC(=O)Nc1ccc(C)cc1F)c1c(N)n(CCCC)c(=O)[nH]c1=O | 0 | - | 0 | - | - | 0
O=C1NC(=O)/C(=C\c2ccc(OCc3cccc(C(=O)O)c3)c(Cl)c2)N1 | -55 | 0 | 0 | 0 | 0 | 0
COc1ccccc1NC(=O)c1cc(S(=O)(=O)N2CCOCC2)ccc1Cl | 0 | 0 | 0 | 0 | 0 | 0
O=C(/C=C/c1ccco1)Nc1ccccc1N1CCCC1 | 0 | 0 | 72.5 | 0 | 0 | 0
CC1CN(C(=O)c2ccc(NS(=O)(=O)c3ccc(F)cc3)cc2)CC(C)O1 (configuration not stated) | 0 | - | 0 | - | - | 0
Fc1cc(F)c2nc(Nc3nc4cc5c(cc4s3)OCO5)sc2c1 | 0 | 0 | 0 | 0 | 0 | 0
CC(Sc1ccc(Cl)cc1)C(=O)Nc1ccc2c(c1)OCO2 (configuration not stated) | 0 | 0 | 0 | 0 | 0 | 0
Cc1ccc(OCCC(=O)OCC(=O)Nc2ccc(N3CCOCC3)cc2)cc1 | -61.1 | - | 0 | - | - | 0
COc1ccc(/C=N/Nc2nnc(-c3ncc[nH]3)c3ccccc23)cc1 | 0 | 0 | 62 | 0 | 0 | 0
O=C(NC(=S)NCc1ccccc1)c1ccccc1F | 0 | 0 | 0 | 0 | 0 | 0
Cc1cccc(C(=O)NCC(=O)N2CC(=O)Nc3ccccc32)c1 | -51 | 0 | 0 | 0 | 0 | 0
O=C(CSc1nc2c(cnn2-c2cccc(Cl)c2)c(=O)[nH]1)NCCC1=CCCCC1 | - | - | 0 | - | - | -
CC1CCN(c2nc(/C=C/c3ccccc3)nc3ccccc23)CC1 | 0 | 0 | 72 | 0 | 0 | 0
O=C(NN1CCN(Cc2ccccc2)CC1)c1ccc(Cl)cc1 | 0 | 0 | 0 | 0 | 0 | 0
O=C1c2cccc(Cl)c2C(=O)c2c1cccc2N1CCCC1 | 0 | 137 | 0 | 0 | 0 | 0
O=c1[nH]c(CSc2cccc[n+]2[O-])nc2ccccc12 | 0 | - | 48 | - | 0 | 0
Cc1cc(NC(=O)CCC(=O)N(CC(=O)NCC2CCCO2)c2ccc(C)c(C)c2)no1 (configuration not stated) | 0 | - | 0 | - | - | 0
SMILES | HSF1 inhib | STAT3 act | AHR activator | Hsp70 act | PERK inhibitor | PolyA inh
O=C(CCCC(=O)N(c1ccc2c(c1)OCCO2)C(C(=O)NC1CCCCC1)c1ccc(Cl)cc1)Nc1ccccn1 (configuration not stated) | -66 | 0 | 0 | 0 | 0 | 0
CCOC(=O)CC1(NC(=O)C2CCC(=O)N(CCc3ccccc3)C2)CCCCC1 (configuration not stated) | 0 | - | 0 | - | - | 0
CC(C)c1nnc(NC(=O)c2nc(S(=O)(=O)Cc3ccccc3F)ncc2Cl)s1 | -80.4 | - | 0 | - | - | 0
NCCCn1c(C(=O)c2cc(Cl)c(N)c(Cl)c2)c2ccc(C(F)(F)F)cc2[n+]1[O-] | 0 | - | 56.6 | - | - | 0
CCOCCOC(=O)c1ccc(-n2cncn2)nc1 | -85.9 | 0 | 0 | 0 | 0 | 0
Cc1cnc(C(=O)Nc2ccccc2-n2cccc2)cn1 | -60.3 | 0 | 0 | 0 | 0 | 0
COc1ccc(/C=C/c2onc(C)c2S(=O)(=O)N2CCC(C(=O)N3CCC(C)CC3)CC2)cc1 | 0 | - | 0 | - | - | 0
CN1CCN(NC(=O)CN2C(=O)/C(=C/c3ccccc3Cl)SC2=S)CC1 | 0 | 0 | 0 | 0 | 0 | 0
COc1cc(C(=O)N2CCN(C)C(C)C2)ccc1OC1CCN(C(C)=O)CC1 (configuration not stated) | 0 | - | 0 | - | - | 0
COc1ccc(C(=O)NNC(=O)COc2ccc(Cl)cc2)c(OC)c1 | 0 | - | 72.7 | - | - | 0
